Screening data (PubChem)
MC4R ag barr = MC4R agonists recruiting beta-arrestin, primary screen, cell-based, luminescence, agonist arm of biased-ligand search. Melanocortin receptor 4 (Homo sapiens), P32245. U2OS MC4R beta-arrestin complementation; percent of melanotan II response, DMSO zero. activation, % at 8.9 µM. 360,000 compounds, 0.98% hits. AID 540308, 2011;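 active means activation above a per-plate cutoff, the mean activation of sample wells on that plate plus 3 SD, cut at about 8% in these data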
PGE2 EP2 inh = human EP2 receptor antagonists, primary screen, TR-FRET cAMP, C6 glioma cells. Prostaglandin E2 receptor EP2 subtype (Homo sapiens), P43116. C6 glioma cells expressing human EP2; cells stimulated with saturating PGE2. inhibition, % at 25 µM. 260,000 compounds, 0.52% hits. AID 1422, 2008;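 active means percent inhibition above 40 after rounding to a whole number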;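 further: rat C6 glioma host cells with rolipram phosphodiesterase inhibitor present; the protocol text gives 20 µM as final concentration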
Target sequence (P43116 whole entry, looked up): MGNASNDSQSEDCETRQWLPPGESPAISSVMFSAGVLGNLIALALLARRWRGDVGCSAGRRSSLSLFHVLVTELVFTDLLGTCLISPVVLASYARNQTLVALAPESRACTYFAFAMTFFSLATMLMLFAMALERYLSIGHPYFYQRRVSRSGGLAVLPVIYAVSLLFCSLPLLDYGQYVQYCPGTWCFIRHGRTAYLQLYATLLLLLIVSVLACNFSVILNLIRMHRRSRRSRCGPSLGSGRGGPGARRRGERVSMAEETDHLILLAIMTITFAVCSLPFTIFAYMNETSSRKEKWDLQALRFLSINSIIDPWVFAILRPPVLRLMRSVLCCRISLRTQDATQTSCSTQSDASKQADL
EP2 mod = EP2 receptor modulators, cAMP readout, primary screen, cell-based, HTRF cAMP, PGE2 stimulation | Prostaglandin E2 receptor EP2 subtype (Homo sapiens), P43116 | EP2-expressing cells, cAMP HTRF FRET, PGE2 co-stimulation | induction, % at 25 µM | 260,000 compounds, 0.83% hits | AID 940, 2007;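 active means compounds whose cAMP rise, as percent of the full-agonist control response, exceeds 60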;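 further: rat C6 glioma line stably carrying human EP2 under a CMV promoter; the protocol text gives 20 µM as final concentration; 100% = response of wells given 1 µM PGE2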
T cell modulator = modulators of CD8 T cell-vesicle binding, primary screen, mouse 2C CD8+ T cells, flow cytometry | 2C CD8+ T cell-vesicle binding; active compounds read low | response (vesicle binding), % at 7 µM | 330,000 compounds, 0.068% hits;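 active means response, share of CD8 T cells binding vesicles, and their 90th percentile fluorescence all below set limits, cut at about 80% in these data, passing the limit was not always enough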;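 further: values below 100% mean blocked vesicle binding to the CD8+ T cells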
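System: murine 2C transgenic CD8+ T lymphocytes; also added: QL9-loaded Drosophila micro-vesicles; times: binding 1.5 h at 37 °C; measured by: flow cytometry, PE anti-B7-1 (FL2) versus Alexa647 anti-CD8 (FL8), PFA-fixed; control set: Peptide-free naked vesicles (low) and QL9 vesicles with 0.7% DMSO vehicle (high)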
Granule exo inh = LAMP-1 surface exposure blockers, TALL-104 cells – cell-based, flow cytometry, MLPCN library, primary screen; TALL-104 LAMP-1 surface exposure; cells stimulated with thapsigargin and PMA; inhibition, % at 10 µM; 360,000 compounds, 0.66% hits;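 active means inhibition above about 55%, limit read from the data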
MC4R antag cAMP = MC4R antagonists of cAMP signaling, primary screen, cell-based, TR-FRET, antagonist arm of biased-ligand search. inhibition, % at 6.5 µM. 360,000 compounds, 0.48% hits. AID 540295, 2011. MC4R-expressing cells, MTII-stimulated cAMP, LANCE TR-FRET. Melanocortin receptor 4 (Homo sapiens), P32245;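 active means inhibition above its plate's cutoff, the mean of tested wells on that plate plus 3 SD, cut at about 29% in these data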;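 further: 0% = Melanotan II alone and 100% = Melanotan II plus saturating MCL0020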
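material = U2OS cells stably expressing human melanocortin 4 receptor (MC4R) | also added = Melanotan II challenge | dosing = single nominal compound dose of 6.5 µM | detection = TR-FRET with Eu-cAMP and labeled anti-cAMP, 671 nm | replication = singlicate | timing = compound 30 min, challenge 1 h, detection 1 h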
Granule exo CP1 = inhibitors of lytic granule exocytosis, confirmation, TALL-104 cells, flow cytometry, Cherry Pick01; shares compounds with Granule exo inh; LAMP-1 externalization; stimulated with PMA plus thapsigargin; 1,500 compounds, 11% hits; inhibition, % at 10 µM; AID 651954, 2012; in the data active means inhibition above about 60%;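 further: 0% = stimulated vehicle wells and 100% = unstimulated wells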
An asterisk follows results filed as active; i = inactive; / = no result given. Sampled rows, rich in hits. Any-hit rate of the full collection: about 2.6%.

SMILES	MC4R ag barr	PGE2 EP2 inh	EP2 mod	T cell modulator	Granule exo inh	MC4R antag cAMP	Granule exo CP1
COc1cc(C)cc(OC)c1OCC(=O)Nc1cc(C)on1	-3	/	/	202	69*	-2	-4
CN(C)c1ccc(/C=N\NC(=O)c2csnn2)cc1	-1	18	-10	317	0	-8	/
O=C(Nc1cccc(O)c1)c1cccc(S(=O)(=O)N2CCCCCC2)c1	1	7	-58	/	59*	-6	-13
CCc1cccc2c(C(=O)C(NCCOC)c3ccccc3)c[nH]c12 (stereo not drawn)	-1	/	/	188	66*	9	-10
CCOC(=O)[C@@H]1[C@H]2COc3ccccc3[C@@H]2N2C(=O)N(c3ccc(Cl)cc3)C(=O)[C@@]12C	-1	/	/	350	116*	2	-13
COC(=O)C/C=C/N(Cc1ccccc1OC)S(=O)(=O)CCl	0	/	/	/	-1	2	/
Cc1cccc2c1-c1sc(C(=O)NCCCN3CCC(C)CC3)cc1CO2	1	/	/	500	79*	5	9
O=C(Nc1cccc(-c2cnc3ccccc3n2)c1)c1ccccc1	3	7	-8	228	1	5	/
COc1cc(CNCCCN2CCOCC2)cc(Br)c1OCc1ccc(Cl)cc1	3	9	-38	419	58*	-5	27
CC(=O)Oc1ccc(N2C(=O)C3C4C=CC(CO)(O4)C3C2=O)cc1 (stereo not drawn)	-2	17	-1	308	45	-6	/
Cc1ccc(CNc2nc(-c3cccnc3)nc3ccccc23)cc1	1	/	/	331	105*	-4	-5
COc1ccc(OC)c(Nc2cc(C)c3ccccc3n2)c1	1	/	/	370	-13	-4	/
CC(C)(C)c1ccc(C(=O)O)c(C(=O)c2ccc(C(=O)O)cc2)c1	0	7	22	191	4	12	/
COc1ccccc1CCN1CCCC(CN(C)CC(C)(C)CO)C1 (stereo not drawn)	2	/	/	246	62*	0	-4
CC(C(=O)Nc1nc(-c2ccc(F)c(F)c2)cs1)N1C(=O)C2CC=CCC2C1=O (stereo not drawn)	-3	/	/	437	-2	10	/
O=C(CCCc1c[nH]c2ccccc12)NCCc1c[nH]c2ccccc12	-1	/	/	196	80*	-2	-14
CCC(C)[C@H](NC(=O)Nc1ccccc1F)C(=O)OC (stereo partly drawn)	-3	13	-11	469	83*	5	-13
CC(=O)Nc1ccc(Nc2nc(-c3c(C)nc4ccccn34)cs2)cc1	-1	/	/	142	75*	-31	-4
Cc1ccc(/C=N/Nc2cc(C)nc(N3CCOCC3)n2)cc1	2	10	-19	374	-3	3	/
COc1ccc(OC)c(C2CC(=O)C3=C(C2)NC(=O)CC3c2ccc(O)c(OC)c2)c1 (stereo not drawn)	0	9	-3	593	-3	7	/
COc1ccc(CN(C)CC(O)COc2ccc(-c3ccccc3)cc2)cc1OC (stereo not drawn)	1	/	/	186	63*	-5	-9
COc1ccc(/C=C/C(=O)OCC(=O)c2c(N)n(C)c(=O)n(C)c2=O)cc1	-1	6	-14	190	4	20	/
Cc1ccc(OCC(=O)NC(=S)Nc2cccc(C)n2)cc1	2	5	7	366	0	-4	/
CCCCNC(=O)COC(=O)C1CCN(S(=O)(=O)c2ccc3c(c2)OCCO3)CC1	-4	/	/	404	-2	7	/
CCc1ccc(S(=O)(=O)NCc2cn3c(C)csc3n2)s1	-1	8	-11	432	6	11	/
SMILES	MC4R ag barr	PGE2 EP2 inh	EP2 mod	T cell modulator	Granule exo inh	MC4R antag cAMP	Granule exo CP1
O=C(Nc1ccc(N2CCN(c3ncccc3C(F)(F)F)CC2)nc1)c1cccs1	9.6*	11	-32	101	75*	3	18
CCCC(=O)Nc1cc(C(F)(F)F)ccc1N1CCOCC1	-3	7	-1	325	7	3	/
CCCCn1c(NCc2ccc3c(c2)OCO3)nc2ccccc21	4	22	18	277	67*	0	-3
CCn1c2ccccc2c2cc(NC(=O)CSc3nnc(-c4ccccc4)o3)ccc21	0	15	-14	203	87*	1	-7
COc1ccc(OC)c(NC(=O)CSc2nc3n[nH]c(C)c3c(=N)n2-c2cccc(Cl)c2C)c1	-2	/	/	541	1	10	/
CCc1nnc(NC(=O)C(NS(=O)(=O)c2ccc3c(c2)OCCO3)C(C)C)s1 (stereo not drawn)	0	8	8	397	-3	5	/
Fc1ccc(CNC2CCN(Cc3ccccc3)CC2)cc1	1	/	/	116	62*	2	-13
O=C(C1CC(=O)N(c2ccc(F)cc2)C1)N1CCC(O)(c2ccccn2)CC1 (stereo not drawn)	/	/	-11	/	/	/	/
CC[n+]1c(/C=C2\Sc3ccc4ccsc4c3N2C)ccc2cc(C)ccc21	/	32	-61	/	/	/	/
COc1ccccc1OCCn1cc(C(=O)C(C)C)c2ccccc21	0	/	/	470	60*	1	-13
C#CCOCCOCCOCCNc1nc(N2CCN(C(=O)[C@H](CCCCN)n3cc(CN)nn3)CC2)nc(N2CCN(C(=O)[C@H](CO)n3cc([C@@H](N)C(C)C)nn3)CC2)n1	0	/	/	469	7	6	/
CCOc1ccc(C(=O)NCC(=O)NCCCn2nc(C)cc2C)cc1OCC	-3	/	/	483	-6	16	/
CCN(C(=O)COC(=O)COc1ccccc1Cl)c1c(N)n(Cc2ccccc2)c(=O)[nH]c1=O	-1	/	/	626	7	6	/
COc1ccc(CCn2c(NN)nc3c2c(=O)[nH]c(=O)n3C)cc1	-1	5	11	i	5	-8	/
CCc1noc(C)c1C(=O)Nc1ccc(C#N)cc1	-1	/	/	594	-2	7	/
CCC(=O)N1CCc2cc(Br)cc(S(=O)(=O)N(C)c3ccc(OC)cc3)c21	1	/	/	304	74*	-6	-12
COc1ccccc1Cc1c(-c2ccco2)nc2c3ccccc3ccn12	/	/	/	/	76*	/	-3
COc1ccc(-n2sc3c(c2=S)-c2cc(OC)ccc2NC3(C)C)cc1	-1	12	16	220	-1	8	/
Cc1cc(C)c(C(=O)N2CCCC(CNS(=O)(=O)c3cccs3)C2)o1 (stereo not drawn)	-3	/	/	206	8	8	/
